pIC50: −log10 of the molar value.
Key:
[1] = Cytotoxicity against p53-knockdown human U87MG cells after 5 days by methylene blue staining assay; format: functional, cell-based, U-87MG ATCC; conditions: U-87 MG, 120 h
Procedure, shortened: (§1)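 Cells exposed in triplicate to vehicle or increasing compound concentrations; survival read 5 days post-exposure. Cell mass quantified by methylene blue staining, dye solubilized in 0.1N HCl, absorbance at 610nm. Mean and standard deviation; significance vs media control by Dunnett's multiple comparisons test. IC50 derived from dose-response data.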

[2] = Cytotoxicity against human U87MG cells after 5 days by methylene blue staining assay; format: functional, cell-based, U-87MG ATCC; conditions: U-87 MG, 120 h; procedure, shortened: as §1
[3] = Cytotoxicity against human CD34-positive blood stem/progenitor cells at 0.3 to 30 uM after 10 to 14 days by inverted light microscopic analysis; format: cell-based
Procedure, shortened: (§2)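 Human CD34+ progenitor cells isolated from umbilical cord blood, treated in triplicate at 0.3, 3.0 and 30 µM in colony-forming unit assays. Progenitor cell (colony) frequency determined after 14 days; compared against control.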

SK-N-FI = assay: Cytotoxicity against human SK-N-FI cells after 5 days by methylene blue staining assay; format: functional, cell-based; conditions: 120 h; procedure, shortened: as §1
[4] = Cytotoxicity against human U87MG cells expressing sh-GFP after 5 days by methylene blue staining assay; format: functional, cell-based, U-87MG ATCC; conditions: U-87 MG, 120 h; procedure, shortened: as §1
SK-N-SH = assay: Cytotoxicity against human SK-N-SH cells after 5 days by methylene blue staining assay; format: functional, cell-based; conditions: 120 h; procedure, shortened: as §1
[5] = Cytotoxicity against human CD34-positive blood stem/progenitor cells at 30 uM after 10 to 14 days by inverted light microscopic analysis relative to control; format: cell-based; procedure, shortened: as §2

Row | Compound | pIC50 [1] | pIC50 [2] | Activity [3] | pIC50 (SK-N-FI) | pIC50 [4] | pIC50 (SK-N-SH) | Activity [5] [%]
1 | COc1cc(OC)c(C(C#CCCc2ccc(O[Si](C)(C)C(C)(C)C)cc2)CC(=O)c2ccc(O)cc2)c(OC)c1 (centres undefined) | 5.15 | 5.12 | Non-toxic | 4.51 | 5.15 | 4.74 | 
2 | COc1cc(OC)c(C(C#CCCc2ccc(O[Si](C)(C)C(C)(C)C)cc2)CC(=O)c2ccc(OC(C)=O)cc2)c(OC)c1 (centres undefined) | 5.15 | 5.10 | Non-toxic | 4.66 | 5.16 | 4.93 | 20
3 | COc1cc(/C=C/C(=O)CC(=O)/C=C/c2ccc(O)c(OC)c2)ccc1O [CURCUMIN] |  | 5.09 |  | 4.95 |  | 5.19 | 
4 | COc1cc(OC)c(C(C#CCCc2ccc(O[Si](C)(C)C(C)(C)C)cc2)CC(=O)c2ccc(O[Si](C)(C)C(C)(C)C)cc2)c(OC)c1 (centres undefined) |  | 4.72 |  | < 4.00 |  | 4.31 | 
